For one assay, the target named is DNA polymerase beta (Homo sapiens, UniProt P06746). As to the kind of experiment: Inhibition of human recombinant DNA polymerase beta.
Assay [1] deals with T1, DNA polymerase lambda (Homo sapiens) (UniProt Q9UGP5).
T1 sequence (whole entry): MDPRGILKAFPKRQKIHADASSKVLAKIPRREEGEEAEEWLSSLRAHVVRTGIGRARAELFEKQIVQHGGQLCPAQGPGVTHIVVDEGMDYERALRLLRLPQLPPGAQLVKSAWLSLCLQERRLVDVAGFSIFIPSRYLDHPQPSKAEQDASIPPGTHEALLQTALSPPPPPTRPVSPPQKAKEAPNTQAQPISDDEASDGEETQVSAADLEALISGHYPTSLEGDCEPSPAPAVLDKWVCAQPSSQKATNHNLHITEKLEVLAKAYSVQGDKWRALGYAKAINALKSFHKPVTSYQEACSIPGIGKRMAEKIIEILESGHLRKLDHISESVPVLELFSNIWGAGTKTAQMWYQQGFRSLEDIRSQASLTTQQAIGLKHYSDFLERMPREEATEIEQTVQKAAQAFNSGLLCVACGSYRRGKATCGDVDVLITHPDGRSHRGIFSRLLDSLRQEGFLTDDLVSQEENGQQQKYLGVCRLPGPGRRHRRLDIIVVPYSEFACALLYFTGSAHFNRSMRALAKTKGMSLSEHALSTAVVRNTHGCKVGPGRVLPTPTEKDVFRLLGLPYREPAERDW
The experiment in a line: Inhibition of human recombinant full length DNA polymerase lambda TdT-like activity using [3H]dNTP as substrate after 10 mins by scintillation counting analysis. The essentials: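 Full-length recombinant human pol λ (>90% pure) was tested for template-independent activity. Acid-insoluble radioactivity was counted, and ID50 came from dose–response fitting.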

A further assay relates to MOLT-4. As to the kind of experiment: Cytotoxicity against human MOLT4 cells overexpressing TdT assessed as growth inhibition after 24 to 48 hrs by MTT assay. It is filed as functional, cell-based. An outline of the steps: (§1)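 MOLT-4 cells were grown in RPMI-1640 and HeLa cells in DMEM, with 10% FCS at 37 °C. Cells were seeded at 10^5 per well, given 24 h to attach, then exposed to compounds (0.1–100 range) for 24 or 48 h. MTT at 1 mg/mL was added for 2 h at 37 °C, formazan was dissolved in DMSO, and absorbance read at 550 nm versus 0.5% DMSO vehicle. IC50 was obtained by regression, in triplicate.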
In general terms: Tetrazolium dyes change colour on reduction, which living cells bring about.

Assay [2] has as its target DNA nucleotidylexotransferase (Homo sapiens, UniProt P04053). The experiment in a line: Inhibition of human recombinant TdT using [3H]dNTP as substrate after 10 mins by scintillation counting analysis. An outline of the steps:
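TdT was from Trevigen. TCA-precipitated radioactivity was counted. ID50 came from dose–response fitting. For kinetics, DNA or dNTP was varied at increasing inhibitor, and Ki was obtained via Cheng–Prusoff for a competitive model.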

The target in assay [3] is T1, DNA polymerase lambda (Homo sapiens). The experiment in a line: Inhibition of human recombinant full length DNA polymerase lambda using [3H]dTTP as substrate and 10 poly(dA)/oligo(dT) as template-primer after 15 mins by scintillation counting analysis. An outline of the steps:
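Recombinant full-length human pol λ at 50 nM was assayed with 0.2 μM poly(dA)/oligo(dT)10:1 (3′-OH ends) and 5 μM [3H]dTTP (5 Ci/mmol). Incubation was 15 min at 37 °C. TCA precipitates were scintillation counted.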

Another assay concerns HeLa. As to the kind of experiment: Cytotoxicity against TdT-deficient human HeLa cells assessed as growth inhibition after 24 to 48 hrs by MTT assay. It counts as cell-based. The essentials:
as §1

What is called pIC50 is the IC50 on a negative log10 scale, so that one unit is a factor of ten.

Each structure is given as a SMILES string. pIC50: −log10 of the molar value. Some results are limits rather than exact numbers.

Chain of DNA nucleotidylexotransferase (P04053 whole entry): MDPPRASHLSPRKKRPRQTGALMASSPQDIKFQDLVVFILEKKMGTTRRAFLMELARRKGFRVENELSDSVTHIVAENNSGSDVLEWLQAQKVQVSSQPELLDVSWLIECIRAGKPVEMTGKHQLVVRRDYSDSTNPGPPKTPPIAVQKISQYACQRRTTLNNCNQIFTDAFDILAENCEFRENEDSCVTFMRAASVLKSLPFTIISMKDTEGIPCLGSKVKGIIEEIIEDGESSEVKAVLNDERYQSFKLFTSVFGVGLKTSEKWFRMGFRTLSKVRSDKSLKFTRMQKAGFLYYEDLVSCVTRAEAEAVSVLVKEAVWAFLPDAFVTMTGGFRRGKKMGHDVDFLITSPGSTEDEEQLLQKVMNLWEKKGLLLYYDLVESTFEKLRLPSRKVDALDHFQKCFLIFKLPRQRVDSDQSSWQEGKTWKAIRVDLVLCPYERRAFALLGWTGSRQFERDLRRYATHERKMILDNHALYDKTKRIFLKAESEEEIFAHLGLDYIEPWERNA

`CCOC(=O)C(=O)CC(=O)/C=C/c1cc(C(=O)c2ccccc2F)c[nH]1`: the pIC50 on DNA polymerase beta is under 4.40; in the assay with MOLT-4, 4.82; in the assay with HeLa it was under 4.40. Also, the results for the ID50 in assay [1], in assay [2] and in assay [3] were 27 µM, 20 µM and over 40 µM, respectively.

Consider `C/C=C/n1cc(/C=C/C(=O)CC(=O)C(=O)O)c2ccccc21`, for which the pIC50 at DNA polymerase beta, with MOLT-4 and in the assay on HeLa was under 4.40 throughout. Moreover, the ID50 was 10 µM in assay [1], 33 µM in assay [2] and over 40 µM in assay [3].

For the compound `CCOC(=O)C(=O)CC(=O)/C=C/c1cn(Cc2ccc(C#N)cc2)c2ccccc12`, at DNA polymerase beta, the pIC50 was under 4.40. Also, the ID50 in assay [1], in assay [2] and in assay [3] was over 40 µM each time.

As to `CCOC(=O)C(=O)CC(=O)/C=C/c1cn(Cc2ccc(F)cc2)c2ccccc12`, at DNA polymerase beta, the pIC50 is under 4.40. Further, the ID50 in assay [1], in assay [2] and in assay [3] was over 40 µM each time.

In the case of `CCCn1cc(/C=C/C(=O)CC(=O)C(=O)OCC)c2ccccc21`, the pIC50 on DNA polymerase beta was under 4.40. Further, the ID50 in assay [1], in assay [2] and in assay [3] was over 40 µM in each case.

With `O=C(/C=C/c1cn(-c2ccccc2)c2ccccc12)CC(=O)C(=O)O`, the pIC50 on DNA polymerase beta, with MOLT-4 and in the assay on HeLa was under 4.40 throughout. The ID50 is 2 µM in assay [1], 47 µM in assay [2] and over 50 µM in assay [3].

On to `C/C=C/Cn1cc(/C=C/C(=O)CC(=O)C(=O)O)c2ccccc21`, for which the pIC50 at DNA polymerase beta, with MOLT-4 and in the assay with HeLa was under 4.40 in each case. The ID50 is 5 µM in assay [1], 7.3 µM in assay [2] and over 40 µM in assay [3].

As for `O=C(/C=C/c1cn(Cc2ccc(Cl)cc2)c2ccccc12)CC(=O)C(=O)O`, the pIC50 on DNA polymerase beta was under 4.40; in the assay with MOLT-4 it was 4.72; in the assay on HeLa it was under 4.40. The results for the ID50 in assay [1], in assay [2] and in assay [3] were over 40 µM, 10 µM and over 40 µM, respectively.

As to `COc1ccc(Cn2cc(/C=C/C(=O)CC(=O)C(=O)O)c3ccccc32)cc1`, the pIC50 on DNA polymerase beta, with MOLT-4 and with HeLa was under 4.40 throughout. The ID50 is over 40 µM in assay [1], 10 µM in assay [2] and over 40 µM in assay [3].

Consider `O=C(/C=C/c1cn(Cc2ccc(F)cc2)c2ccccc12)CC(=O)C(=O)O`, for which the pIC50 at DNA polymerase beta, with MOLT-4 and with HeLa was under 4.40 each time. The ID50 in assay [1] was over 40 µM; in assay [2], 10 µM; in assay [3] it was over 40 µM.

With `CCOC(=O)C(=O)CC(=O)/C=C/c1cn(Cc2ccccc2)c2ccccc12`, the pIC50 at DNA polymerase beta, in the assay on MOLT-4 and in the assay with HeLa was under 4.40 in each case. Further, the ID50 in assay [1], in assay [2] and in assay [3] was over 40 µM each time.

As for `CCOC(=O)C(=O)CC(=O)/C=C/c1cc(C(=O)c2ccccc2)cn1Cc1ccc(F)cc1`, the pIC50 at DNA polymerase beta is under 4.40. Also, the ID50 in assay [1], in assay [2] and in assay [3] was over 40 µM each time.

Regarding `O=C(/C=C/c1cn(CC(=O)N2CCOCC2)c2ccccc12)CC(=O)C(=O)O`, the pIC50 on DNA polymerase beta, in the assay with MOLT-4 and in the assay on HeLa was under 4.40 throughout. Besides, the ID50 in assay [1] is 40 µM; in assay [2], 24 µM; in assay [3], over 40 µM.

For `O=C(/C=C/c1cn(Cc2ccccc2)c2ccccc12)CC(=O)C(=O)O`, the pIC50 is under 4.40 at DNA polymerase beta, 4.82 in the assay on MOLT-4 and under 4.40 in the assay on HeLa. Moreover, the ID50 is 1.7 µM in assay [1], 7.9 µM in assay [2] and over 40 µM in assay [3].

For the compound `CCOC(=O)C(=O)CC(=O)/C=C/c1cc(C(=O)c2cccc(F)c2)c[nH]1`, the pIC50 at DNA polymerase beta was under 4.40; in the assay with MOLT-4, 4.52; in the assay on HeLa, under 4.40. Moreover, the values for the ID50 in assay [1], in assay [2] and in assay [3] were 44 µM, 6 µM and over 40 µM, respectively.

With `CCOC(=O)C(=O)CC(=O)/C=C/c1cn(-c2ccc(O)cc2)c2ccccc12`, the pIC50 on DNA polymerase beta is under 4.40. In addition, the ID50 in assay [1], in assay [2] and in assay [3] was over 40 µM in each case.

Take `C=C(C)Cn1cc(/C=C/C(=O)CC(=O)C(=O)O)c2ccccc21`: the negative-log IC50 (pIC50) on DNA polymerase beta is under 4.40; in the assay with MOLT-4 it was 4.40; in the assay on HeLa, 4.40. The ID50 was 40 µM in assay [1], 2.5 µM in assay [2] and over 40 µM in assay [3].

As for `CCOC(=O)C(=O)CC(=O)/C=C/c1cn(-c2ccccc2)c2ccccc12`, the ID50 in assay [1], in assay [2] and in assay [3] was over 40 µM throughout.

For the compound `CCOC(=O)C(=O)CC(=O)/C=C/c1cn(CC(=O)N(C)C)c2ccccc12`, the pIC50 on DNA polymerase beta was under 4.40. The ID50 in assay [1], in assay [2] and in assay [3] was over 40 µM each time.

For the compound `CCOC(=O)C(=O)CC(=O)/C=C/c1cn(Cc2ccc(OC)cc2)c2ccccc12`, at DNA polymerase beta, the negative-log IC50 (pIC50) was under 4.40. Moreover, the ID50 in assay [1], in assay [2] and in assay [3] was over 40 µM each time.

With `CCOC(=O)C(=O)CC(=O)/C=C/c1cn(C=C(C)C)c2ccccc12`, the pIC50 at DNA polymerase beta is under 4.40. In addition, the ID50 in assay [1], in assay [2] and in assay [3] was over 40 µM throughout.

In the case of `CCOC(=O)C(=O)CC(=O)/C=C/c1cc(C(=O)c2ccccc2)cn1Cc1ccccc1`, on DNA polymerase beta, the pIC50 is under 4.40. Besides, the ID50 in assay [1], in assay [2] and in assay [3] was over 40 µM in each case.

For the compound `CCOC(=O)C(=O)CC(=O)/C=C/c1cn(Cc2ccc(Cl)cc2)c2ccccc12`, the pIC50 at DNA polymerase beta is under 4.40. In addition, the ID50 was over 40 µM in assay [1], 40 µM in assay [2] and over 40 µM in assay [3].

In the case of `CCOC(=O)C(=O)CC(=O)/C=C/c1cn(CC(=O)N2CCOCC2)c2ccccc12`, on DNA polymerase beta, the pIC50 is under 4.40. Also, the ID50 in assay [1], in assay [2] and in assay [3] was over 40 µM each time.

In the case of `C/C=C/Cn1cc(/C=C/C(=O)CC(=O)C(=O)OCC)c2ccccc21`, at DNA polymerase beta, the negative logarithm of the IC50 (pIC50) was under 4.40. Further, the ID50 in assay [1], in assay [2] and in assay [3] was over 40 µM each time.

As to `CCOC(=O)C(=O)CC(=O)/C=C/c1cn(CCC(C)C)c2ccccc12`, the pIC50 on DNA polymerase beta is under 4.40. The ID50 in assay [1], in assay [2] and in assay [3] was over 40 µM each time.

Consider `CCCCn1cc(/C=C/C(=O)CC(=O)C(=O)OCC)c2ccccc21`, for which the pIC50 at DNA polymerase beta is under 4.40. The ID50 in assay [1], in assay [2] and in assay [3] was over 40 µM each time.

Turning to `C/C=C/n1cc(/C=C/C(=O)CC(=O)C(=O)OCC)c2ccccc21`, the pIC50 at DNA polymerase beta was under 4.40. Also, the ID50 in assay [1], in assay [2] and in assay [3] was over 40 µM each time.

As to `C=C(C)Cn1cc(/C=C/C(=O)CC(=O)C(=O)OCC)c2ccccc21`, the pIC50 on DNA polymerase beta is under 4.40. Further, the ID50 in assay [1], in assay [2] and in assay [3] was over 40 µM each time.

Consider `CCOC(=O)C(=O)CC(=O)/C=C/c1cn(-c2ccc(Cl)cc2)c2ccccc12`, for which the pIC50 at DNA polymerase beta is under 4.40. The ID50 in assay [1] was over 40 µM; in assay [2] it was over 40 µM; in assay [3], 6 µM.

Regarding `CCOC(=O)C(=O)CC(=O)/C=C/c1cc(C(=O)c2ccccc2)cn1Cc1ccc(C#N)cc1`, the pIC50 at DNA polymerase beta is under 4.40. The ID50 in assay [1], in assay [2] and in assay [3] was over 40 µM each time.

For the compound `CCOC(=O)C(=O)CC(=O)/C=C/c1cn(Cc2ccc(O)cc2)c2ccccc12`, the pIC50 on DNA polymerase beta is under 4.40. The ID50 in assay [1] is over 40 µM; in assay [2], 40 µM; in assay [3] it was over 40 µM.

Values taken from ChEMBL document CHEMBL2440062, “New nucleotide-competitive non-nucleoside inhibitors of terminal deoxynucleotidyl transferase: discovery, characterization, and crystal structure in complex with the target” (J Med Chem, 2013).
